Laboratory results published in paper PMC11047177 (ESMO Open, 2024).

Experiment: Phase I study NCT03854227: DLTs and adverse events
Assay type: in vivo, human
Method in brief: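 Open-label, multicentre first-in-human trial in adults (ECOG 0–1) with advanced or metastatic tumours. Oral test compound, q.d. or b.i.d., on an empty stomach in continuous 28-day cycles. Part 1 started at 0.5 mg q.d., with escalation guided by a two-parameter Bayesian logistic regression model on cycle 1 DLTs. Part 2 ran at 6 mg q.d. AEs were graded by CTCAE 5.0 and summarised descriptively by dose level.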

[1] = Part 2 N = 26, 6 mg q.d., any grade
[2] = Part 2 N = 26, 6 mg q.d., grade ≥3
[3] = overall (part 1 + part 2), N=54

Compound: Cc1ncnc2c1ccn2[C@@H]1C[C@H](Oc2cc(C(F)F)c(F)c3c2CNCC3)[C@@H](O)[C@H]1O [PF-06939999]
- TRAE Anemia (Part 1 N = 28, any grade): 12 (43) n (%)
- TRAE Any (Part 1 N = 28, any grade): 24 (86) n (%)
- TRAE Decreased appetite (Part 1 N = 28, any grade): 6 (21) n (%)
- TRAE Dysgeusia (Part 1 N = 28, any grade): 9 (32) n (%)
- TRAE Dyspepsia (Part 1 N = 28, any grade): 2 (7) n (%)
- TRAE Fatigue (Part 1 N = 28, any grade): 9 (32) n (%)
- TRAE Hypomagnesemia (Part 1 N = 28, any grade): 4 (14) n (%)
- TRAE Leukopenia (Part 1 N = 28, any grade): 3 (11) n (%)
- TRAE Nausea (Part 1 N = 28, any grade): 8 (29) n (%)
- TRAE Neutropenia (Part 1 N = 28, any grade): 3 (11) n (%)
- TRAE Thrombocytopenia (including platelet count decreased) (Part 1 N = 28, any grade): 9 (32) n (%)
- TRAE Vomiting (Part 1 N = 28, any grade): 1 (4) n (%)
- TRAE Weight decreased (Part 1 N = 28, any grade): 0 n (%)
- TRAE Anemia (Part 1 N = 28, grade ≥3): 8 (29) n (%)
- TRAE Any (Part 1 N = 28, grade ≥3): 12 (43) n (%)
- TRAE Decreased appetite (Part 1 N = 28, grade ≥3): 0 n (%)
- TRAE Dysgeusia (Part 1 N = 28, grade ≥3): 0 n (%)
- TRAE Dyspepsia (Part 1 N = 28, grade ≥3): 0 n (%)
- TRAE Fatigue (Part 1 N = 28, grade ≥3): 2 (7) n (%)
- TRAE Hypomagnesemia (Part 1 N = 28, grade ≥3): 0 n (%)
- TRAE Leukopenia (Part 1 N = 28, grade ≥3): 0 n (%)
- TRAE Nausea (Part 1 N = 28, grade ≥3): 0 n (%)
- TRAE Neutropenia (Part 1 N = 28, grade ≥3): 1 (4) n (%)
- TRAE Thrombocytopenia (including platelet count decreased) (Part 1 N = 28, grade ≥3): 6 (21) n (%)
- TRAE Vomiting (Part 1 N = 28, grade ≥3): 0 n (%)
- TRAE Weight decreased (Part 1 N = 28, grade ≥3): 0 n (%)
- TRAE Anemia [1]: 11 (42) n (%)
- TRAE Any [1]: 21 (81) n (%)
- TRAE Decreased appetite [1]: 7 (27) n (%)
- TRAE Dysgeusia [1]: 3 (12) n (%)
- TRAE Dyspepsia [1]: 4 (15) n (%)
- TRAE Fatigue [1]: 6 (23) n (%)
- TRAE Hypomagnesemia [1]: 1 (4) n (%)
- TRAE Leukopenia [1]: 2 (8) n (%)
- TRAE Nausea [1]: 9 (35) n (%)
- TRAE Neutropenia [1]: 1 (4) n (%)
- TRAE Thrombocytopenia (including platelet count decreased) [1]: 13 (50) n (%)
- TRAE Vomiting [1]: 3 (12) n (%)
- TRAE Weight decreased [1]: 3 (12) n (%)
- TRAE Anemia [2]: 7 (27) n (%)
- TRAE Any [2]: 11 (42) n (%)
- TRAE Decreased appetite [2]: 0 n (%)
- TRAE Dysgeusia [2]: 0 n (%)
- TRAE Dyspepsia [2]: 0 n (%)
- TRAE Fatigue [2]: 1 (4) n (%)
- TRAE Hypomagnesemia [2]: 0 n (%)
- TRAE Leukopenia [2]: 1 (4) n (%)
- TRAE Nausea [2]: 0 n (%)
- TRAE Neutropenia [2]: 1 (4) n (%)
- TRAE Thrombocytopenia (including platelet count decreased) [2]: 6 (23) n (%)
- TRAE Vomiting [2]: 0 n (%)
- TRAE Weight decreased [2]: 0 n (%)
- TRAE Anemia (Total N = 54, any grade): 23 (43) n (%)
- TRAE Any (Total N = 54, any grade): 45 (83) n (%)
- TRAE Decreased appetite (Total N = 54, any grade): 13 (24) n (%)
- TRAE Dysgeusia (Total N = 54, any grade): 12 (22) n (%)
- TRAE Dyspepsia (Total N = 54, any grade): 6 (11) n (%)
- TRAE Fatigue (Total N = 54, any grade): 15 (28) n (%)
- TRAE Hypomagnesemia (Total N = 54, any grade): 5 (9) n (%)
- TRAE Leukopenia (Total N = 54, any grade): 5 (9) n (%)
- TRAE Nausea (Total N = 54, any grade): 17 (32) n (%)
- TRAE Neutropenia (Total N = 54, any grade): 4 (7) n (%)
- TRAE Thrombocytopenia (including platelet count decreased) (Total N = 54, any grade): 22 (41) n (%)
- TRAE Vomiting (Total N = 54, any grade): 4 (7) n (%)
- TRAE Weight decreased (Total N = 54, any grade): 3 (6) n (%)
- TRAE Anemia (Total N = 54, grade ≥3): 15 (28) n (%)
- TRAE Any (Total N = 54, grade ≥3): 23 (43) n (%)
- TRAE Decreased appetite (Total N = 54, grade ≥3): 0 n (%)
- TRAE Dysgeusia (Total N = 54, grade ≥3): 0 n (%)
- TRAE Dyspepsia (Total N = 54, grade ≥3): 0 n (%)
- TRAE Fatigue (Total N = 54, grade ≥3): 3 (6) n (%)
- TRAE Hypomagnesemia (Total N = 54, grade ≥3): 0 n (%)
- TRAE Leukopenia (Total N = 54, grade ≥3): 1 (2) n (%)
- TRAE Nausea (Total N = 54, grade ≥3): 0 n (%)
- TRAE Neutropenia (Total N = 54, grade ≥3): 2 (4) n (%)
- TRAE Thrombocytopenia (including platelet count decreased) (Total N = 54, grade ≥3): 12 (22) n (%)
- TRAE Vomiting (Total N = 54, grade ≥3): 0 n (%)
- TRAE Weight decreased (Total N = 54, grade ≥3): 0 n (%)
- Patients who discontinued treatment due to AEs (all 54 patients, 6 patients): 11%
- Recommended part 2 dose (RP2D) (oral, selected from safety and PK/PD modeling): 6 mg q.d.
- Grade ≥3 TRAE Anemia [3]: 28%
- Grade ≥3 TRAE Fatigue [3]: 6%
- Grade ≥3 TRAE Neutropenia [3]: 4%
- Grade ≥3 TRAE thrombocytopenia/platelet count decreased [3]: 22%
